Published values from different studies.
Protocols differ between the studies behind these lines.
Read-out: enzyme activity
Action: inhibitor
rep main protease: Replicase polyprotein 1ab, main protease (rep, Severe acute respiratory syndrome coronavirus 2, UniProt P0DTD1)
rep papain-like protease: Replicase polyprotein 1ab, papain-like protease (rep, Severe acute respiratory syndrome coronavirus 2, UniProt P0DTD1)

`O=C(CSc1nnc2c(n1)[nH]c1ccccc12)Nc1cccc(S(=O)(=O)N2CCOCC2)c1` has an inhibition of 0% (rep main protease; 100 µg/mL).
`O=[N+]([O-])c1cccc(-c2nc(O)c3ccccc3n2)c1` has an inhibition of 22.3% (rep main protease; 20 µM).
The inhibition of `COc1cc(C)cc2c1C(=O)C=CC2=O` is reported as 90.4% (rep main protease; 10 µM).
`Cc1ccc(NC(=O)c2cc3c(=O)n4cccc(C)c4nc3n2C)cc1Cl` gave an inhibition of 75% (rep main protease; 1 mM).
The inhibition of `COc1cc([C@H]2OC[C@H]3[C@@H]2CO[C@H]3c2ccc(OC)c(OC)c2)ccc1O` is reported as 11.4% (rep main protease; 100 µM).
With `O=C(Nc1cccc(C(F)(F)F)c1)c1ccc([N+](=O)[O-])o1` the inhibition was 1.47% (rep main protease; 20 µM).
`C[C@@H]1O[C@@H](O[C@@H]2[C@@H](O)[C@H](OCCc3ccc(O)c(O)c3)O[C@H](CO)[C@H]2OC(=O)/C=C/c2ccc(O)c(O)c2)[C@H](O)[C@H](O)[C@H]1O` has an inhibition of 97% (rep main protease; 100 µM).
`CN(C(=O)[C@H](Cc1ccccc1)NC(=O)OCc1ccccc1)N(C#N)CCC(N)=O` has an inhibition of 100% (rep main protease; fluorescence; 50 µM, pH 7.2).
The inhibition of `CC1=CC(=O)c2c(O)cccc2C1=O` is reported as 7.7% (rep main protease; 10 µM).
`Cn1c(C(=O)Nc2ccc3c(c2)OCCO3)cc2c(=O)n3ccccc3nc21` has an inhibition of 42% (rep main protease; 10 µM).
`CCn1nc2n(Cc3ccc(F)cc3)c(=O)c3nn(C)cc3n2c1=O` has an inhibition of 15.5% (rep main protease; 20 µM).
`COc1cccc2c1C(=O)C(C(C)=O)=CC2=O` has an inhibition of 96.1% (rep main protease; 10 µM).
The inhibition of `O=C(NC[C@H](NC(=O)c1cncc2ccccc12)c1ccc2ccccc2c1)c1cnc[nH]1` is reported as 18.9% (rep main protease; 5 µM).
With `NC(=O)c1c[nH]c(Cc2ccccc2)cc1=O` the inhibition was 10.9% (rep main protease; 20 µM).
For `Cc1cc(OCc2ccccc2)c2c(c1)C(=O)C=CC2=O`, the inhibition was 28.1% (rep main protease; 0.1 µM).
`Cc1cccc2cc(/C=N\c3ccc(-c4nc5ccccc5[nH]4)cc3)c(Cl)nc12` gave an inhibition of 44.9% (rep papain-like protease; 100 µM).
`COc1cc(C[C@@H](C)[C@@H](C)Cc2ccc(O)c(OC)c2)ccc1O` gave an inhibition of 45% (rep main protease; FRET; 8 µM).
With `COC(=O)C1=CO[C@@H](O[C@@H]2O[C@H](CO)[C@@H](O)[C@H](O)[C@H]2O)[C@@H]2[C@@H](C)[C@@H](O)C[C@H]12` the inhibition was 10.6% (rep main protease; 100 µM).
`CC[C@@H](C)[C@@H](NC(=O)[C@@H](CCC(=O)O)NC(=O)[C@H](NC(=O)[C@@H](CCC(N)=O)NC(=O)[C@H]1CCCN1C(=O)[C@@H](CCC(N)=O)NC(=O)[C@@H](Cc1c[nH]c2ccccc12)NC(C)=O)C(C)C)C(=O)N[C@H](CO)C(=O)N[C@H](CCC(N)=O)C(=O)N[C@H](CO)C(=O)N1CCC[C@@H]1C(=O)N[C@H](Cc1c[nH]c2ccccc12)C(=O)N[C@H](CO)C(=O)N[C@H](Cc1c[nH]cn1)C(=O)N1CCC[C@@H]1C(=O)N[C@H](CO)C(=O)N[C@H](CCCNC(=N)N)C(N)=O` has an inhibition of 100% (rep main protease; fluorescence; 140 µM).
The inhibition of `CN(C)C(=S)SC(=S)N(C)C` is reported as -6.7% (rep main protease; 20 µM).
With `O=C(Nc1ccccc1F)c1cc2c(=O)n3ccccc3nc2n1Cc1ccccc1` the inhibition was 71% (rep main protease; 1 mM).
`CC[C@H](NC(=O)OCc1ccccc1)C(=O)N[C@H](C(=O)N[C@@H](CC(C)C)C(=O)N(C)N(C#N)CCC(N)=O)C(C)(C)C` gave an inhibition of 100% (rep main protease; fluorescence; 50 µM, pH 7.2).
For `C/N=c1\nc(-c2ccccc2)n(-c2ccccc2)s1`, the inhibition was 96.7% (rep main protease; 20 µM).
The inhibition of `Cc1ncc(/C=C\C(=O)N2C[C@@H](NC(=O)c3ccc[nH]c3=O)CC3(CCOCC3)C2)c(=O)[nH]1` is reported as 15.5% (rep main protease; 5 µM).
`CC1(C)C=Cc2cc(-c3coc4cc(O)cc(O)c4c3=O)ccc2O1` has an inhibition of 11.8% (rep main protease; 8 µM).
The inhibition of `Clc1nc2ccccc2cc1/C=N\c1ccc(-c2nc3ccccc3[nH]2)cc1` is reported as 3.9% (rep papain-like protease; 10 µM).
The inhibition of `O=C(O)[C@]1(O)C[C@@H](O)[C@@H](O)[C@H](O)C1` is reported as < 25% (rep main protease; FRET; 10 µM, 10 min).
`O=c1cc(-c2ccc(O)cc2)oc2cc(O)c(O)c(O)c12` gave an inhibition of 90.7% (rep main protease; 10 µM).
With `CC(=O)Nc1ccc(-c2cnc(/N=C\c3cc4ccccc4nc3Cl)s2)cc1` the inhibition was 97.2% (rep papain-like protease; 100 µM).
The inhibition of `CN1CCc2cccc3c2[C@H]1Cc1ccc(O)c(O)c1-3` is reported as -23% (rep main protease; 20 µM).
With `Cc1cc(NC(=O)c2cc3c(=O)n4cccc(C)c4nc3n2C)ccc1Br` the inhibition was 82% (rep main protease; 1 mM).
With `Cn1cc2c(n1)c(=O)n(Cc1ccc(F)cc1)c1nn(Cc3ccccc3)c(=O)n21` the inhibition was 14.9% (rep main protease; 20 µM).
The inhibition of `Cc1ccc2nc(Cl)c(/C=N/c3cccc([N+](=O)[O-])c3)cc2c1` is reported as 21.7% (rep papain-like protease; 100 µM).
`O=C(O)c1cc(O)c2c(c1)C(=O)c1cccc(O)c1C2=O` has an inhibition of 7.8% (rep main protease; 10 µM).
`O=C(/C=C/c1ccc(O)c(O)c1)OC1CC(OC(=O)/C=C/c2ccc(O)c(O)c2)(C(=O)O)CC(O)C1O` (centres unmarked) has an inhibition of 87.3% (rep main protease; 100 µM).
The inhibition of `COc1cc(/C=C/C(=O)CC(=O)/C=C/c2ccc(O)c(OC)c2)ccc1O` is reported as > 50% (rep main protease; FRET; 10 µM, 10 min).
The inhibition of `CCc1ccc(NC(=O)c2cc3c(=O)n4ccccc4nc3n2C)cc1` is reported as 76% (rep main protease; 1 mM).
With `COc1cc(-c2oc3cc(O)cc(O)c3c(=O)c2O)ccc1O` the inhibition was 25 to 50% (rep main protease; FRET; 10 µM, 10 min).
With `COc1ccc(OC)c2c1C(=O)C=CC2=O` the inhibition was 8.9% (rep main protease; 0.1 µM).
With `Cn1cc2c(n1)c(=O)n(Cc1ccc(F)cc1)c1nn(CCOc3ccc(F)cc3)c(=O)n21` the inhibition was 13% (rep main protease; 20 µM).
`O=C(O)c1cc(O)c2c(c1)C([C@@H]1c3cc(C(=O)O)cc(O)c3C(=O)c3c(O[C@H]4O[C@H](CO)[C@@H](O)[C@H](O)[C@H]4O)cccc31)c1cccc(O[C@H]3O[C@H](CO)[C@@H](O)[C@H](O)[C@H]3O)c1C2=O` (some centres unmarked) gave an inhibition of 103% (rep main protease; 20 µM).
